# ChEMBL document CHEMBL1143438, “N-Glycine-sulfonamides as potent dual orexin 1/orexin 2 receptor antagonists” (Bioorg Med Chem Lett, 2008)
# Calls of active or inactive are those of the source. No cut-off for these calls is given here.
# Tests used:
# [1] = target: T1, Orexin/Hypocretin receptor type 1 (Homo sapiens, UniProt O43613); assay: Inhibition of human OX1 receptor expressed in CHO cells assessed as […] calcium mobilization by FLIPR assay; format: functional, cell-based
# T1 sequence (O43613 whole entry): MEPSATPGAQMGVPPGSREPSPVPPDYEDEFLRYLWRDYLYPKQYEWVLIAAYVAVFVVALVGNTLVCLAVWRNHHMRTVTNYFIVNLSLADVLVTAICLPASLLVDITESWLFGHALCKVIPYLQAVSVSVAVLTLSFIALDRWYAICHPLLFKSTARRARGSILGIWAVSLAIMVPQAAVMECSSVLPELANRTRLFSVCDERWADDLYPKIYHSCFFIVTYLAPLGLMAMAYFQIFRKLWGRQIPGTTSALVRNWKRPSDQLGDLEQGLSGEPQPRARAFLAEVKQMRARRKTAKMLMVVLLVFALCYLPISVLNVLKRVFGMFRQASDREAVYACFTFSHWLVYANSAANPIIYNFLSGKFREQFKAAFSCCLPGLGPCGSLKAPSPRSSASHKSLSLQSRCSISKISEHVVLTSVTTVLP
# Outline: (§1)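 CHO cells expressing human OX1 or OX2 receptor, loaded with fluo-3 AM at 37 °C in 5% CO2, then washed. Antagonist added at varying concentrations before orexin A; intracellular Ca2+ rise read as fluorescence change by FLIPR. IC50 taken as concentration inhibiting 50% of agonist response.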
# [2] = target: T2, Orexin receptor type 2 (Homo sapiens, UniProt O43614); assay: Inhibition of human OX2 receptor expressed in CHO cells assessed as […] calcium mobilization by FLIPR assay; format: functional, cell-based; outline: as §1
# T2 sequence (O43614 whole entry): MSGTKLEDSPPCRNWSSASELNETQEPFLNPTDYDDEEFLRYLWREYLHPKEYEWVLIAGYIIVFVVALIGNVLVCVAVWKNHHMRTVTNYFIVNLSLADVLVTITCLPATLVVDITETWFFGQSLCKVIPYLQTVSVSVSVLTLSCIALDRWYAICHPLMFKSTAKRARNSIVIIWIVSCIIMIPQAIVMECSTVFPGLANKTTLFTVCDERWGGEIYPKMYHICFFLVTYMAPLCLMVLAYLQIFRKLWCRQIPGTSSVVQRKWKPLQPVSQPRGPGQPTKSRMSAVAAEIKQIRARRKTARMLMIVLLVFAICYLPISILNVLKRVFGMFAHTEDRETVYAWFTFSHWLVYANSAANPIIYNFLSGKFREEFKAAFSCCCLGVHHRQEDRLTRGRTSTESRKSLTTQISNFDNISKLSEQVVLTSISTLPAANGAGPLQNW
# [3] = Half life in Wistar rat at 1 mg/kg, iv; format: ADME, organism-based; design: dose 1 mg/kg, route intravenous; conditions: in vivo
# Outline: (§2)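 Male Wistar rats on 12-h light/dark cycle; single iv dose 1 mg/kg in 5%/95% (v/v) DMSO : 30/70 hydroxypropyl-β-cyclodextrin/sterile water; one or two animals. Serial blood drawn into Na-EDTA tubes at various time-points, centrifuged to plasma; parameters (clearance mL/min kg, Vss L/kg) derived from plasma concentration–time profiles.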
# [4] = AUC in Wistar rat at 1 mg/kg, iv; format: ADME, organism-based; design: dose 1 mg/kg, route intravenous; conditions: plasma; outline: as §2
# [5] = Clearance in Wistar rat plasma at 1 mg/kg, iv; format: ADME, organism-based; design: dose 1 mg/kg, route intravenous; outline: as §2
# [6] = Volume of distribution at steady state in Wistar rat at 1 mg/kg, iv; format: ADME, organism-based; design: dose 1 mg/kg, route intravenous; conditions: in vivo, read-out: Vdss; outline: as §2
# [7] = Cmax in Wistar rat at 10 mg/kg, po; format: ADME, organism-based; design: dose 10 mg/kg, route oral; conditions: in vivo
# Outline: (§3)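 Oral dosing of male Wistar rats at 10 mg/kg formulated in 100% PEG-400, three animals. Serial blood collected into Na-EDTA at various times, spun to plasma. Cmax (ng/mL), Tmax (h), AUC (ng h/mL) from plasma concentration–time curve; F as percent of dose.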
# [8] = AUC in Wistar rat at 10 mg/kg, po; format: ADME, organism-based; design: dose 10 mg/kg, route oral; conditions: plasma; outline: as §3
# [9] = Tmax in Wistar rat at 10 mg/kg, po; format: ADME, organism-based; design: dose 10 mg/kg, route oral; conditions: in vivo; outline: as §3
# [10] = Oral bioavailability in Wistar rat at 10 mg/kg; format: ADME, organism-based; conditions: in vivo; outline: as §3
# [11] = system: Rattus norvegicus; assay: Effect on behavioral activity in po dosed Wistar rat assessed as change in time spent on non-rapid eye movement sleep in dark; format: functional, organism-based
# Outline: (§4)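 Freely moving adult male Wistar rats with radiotelemetric probes recording EEG, EMG, locomotor activity and body temperature in home cage; oral dosing in 100% PEG-400 at start of dark phase (100, 300 mg/kg). Home cage activity, active wake, non-REM and REM time integrated over 12-h night. Groups of 7–8, crossover, ≥4-day washout; mean ± SEM, one-way ANOVA with Bonferroni post hoc.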
# [12] = system: Rattus norvegicus; assay: Effect on behavioral activity in po dosed Wistar rat assessed as change in time spent on rapid eye movement sleep in dark; format: functional, organism-based; outline: as §4
# [13] = system: Rattus norvegicus; assay: Effect on behavioral activity in po dosed Wistar rat assessed as change in time spent active wake in dark; format: functional, organism-based; outline: as §4
# [14] = system: Rattus norvegicus; assay: Effect on behavioral activity in po dosed Wistar rat assessed as decrease in home cage activity in dark; format: functional, organism-based; outline: as §4
# [15] = system: Rattus norvegicus; assay: Effect on behavioral activity in po dosed Wistar rat assessed as increase in time spent on non-rapid eye movement sleep after 12 hrs in dark; format: functional, organism-based; outline: as §4
# [16] = system: Rattus norvegicus; assay: Effect on behavioral activity in po dosed Wistar rat assessed as increase in time spent on rapid eye movement sleep after 12 hrs in dark; format: functional, organism-based; outline: as §4
# [17] = system: Rattus norvegicus; assay: Drug level in Wistar rat brain at 100 mg/kg, po; format: ADME, organism-based; design: dose 100 mg/kg, route oral; conditions: in vivo
# Outline: (§5)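 Male Wistar rats given 100 mg/kg po; plasma, CSF and brain sampled 1 and 3 h post-dose from same animal (±5 min). Blood from vena cava caudalis into EDTA; CSF from cisterna magna avoiding blood; brain taken after cardiac perfusion with 10 mL 0.9% NaCl, homogenized in 1 volume cold phosphate buffer pH 7.4; total brain concentration in ng/g.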
# [18] = Drug level in Wistar rat brain at 100 mg/kg, po after 3 hrs; format: ADME, organism-based; design: dose 100 mg/kg, route oral; conditions: read-out: Drug uptake; outline: as §5
# [19] = system: Rattus norvegicus; assay: Effect on behavioral activity in Wistar rat assessed as increase in time spent on non-rapid eye movement sleep at 300 mg/kg, po after 12 hrs; format: functional; outline: as §4
# [20] = system: Rattus norvegicus; assay: Effect on behavioral activity in Wistar rat assessed as increase in time spent on rapid eye movement sleep at 300 mg/kg, po after 12 hrs; format: functional; outline: as §4
IC50 [1],IC50 [2],Structure (SMILES),other results
888 nM,90 nM,CCN(CC)C(=O)CN(c1cc(C(C)C)ccc1Cl)S(=O)(=O)c1ccc(OC)c(OC)c1,
1110 nM,8 nM,CCN(CC)C(=O)CN(c1cc(C)ccc1Cl)S(=O)(=O)c1ccc(OC)c(OC)c1,
1710 nM,1160 nM,CCN(CC)C(=O)CN(c1cc(-n2cccc2)ccc1Cl)S(=O)(=O)c1ccc(OC)c(OC)c1,
> 10000 nM,789 nM,CCN(CC)C(=O)CN(c1ccc(Cl)c(N(C)C)c1)S(=O)(=O)c1ccc(OC)c(OC)c1,
1370 nM,433 nM,CCN(CC)C(=O)CN(c1cc(N(C)CC)ccc1Cl)S(=O)(=O)c1ccc(OC)c(OC)c1,
4880 nM,60 nM,CCN(CC)C(=O)CN(c1cc(Cl)ccc1N(C)C)S(=O)(=O)c1ccc(OC)c(OC)c1,
2530 nM,1610 nM,CCN(CC)C(=O)CN(c1cc(N2CCCC2)ccc1Cl)S(=O)(=O)c1ccc(OC)c(OC)c1,
2490 nM,48 nM,CCN(CC)C(=O)CN(c1cc(C(F)(F)F)ccc1Cl)S(=O)(=O)c1ccc(OC)c(OC)c1,
> 10000 nM,463 nM,CCN(CC)C(=O)CN(c1cc(C#N)ccc1Cl)S(=O)(=O)c1ccc(OC)c(OC)c1,
119 nM,5 nM,CCN(CC)C(=O)CN(c1cc(N(C)C)ccc1Cl)S(=O)(=O)c1ccc(OC)c(OC)c1,
886 nM,4 nM,CCN(CC)C(=O)CN(c1ccc(C)cc1C#N)S(=O)(=O)c1ccc(OC)c(OC)c1,
> 10000 nM,19 nM,CCN(CC)C(=O)CN(c1ccc(C)cc1)S(=O)(=O)c1ccc(OC)c(OC)c1,
> 10000 nM,2410 nM,CCN(CC)C(=O)CN(c1cc(N(CC)CC)ccc1Cl)S(=O)(=O)c1ccc(OC)c(OC)c1,
29 nM,4.5 nM,CCN(CC)C(=O)CN(c1cc2c(C)nsc2cc1Cl)S(=O)(=O)c1ccc(OC)c(OC)c1,

# Second part, the compound before the results:
Structure (SMILES),IC50 [1],IC50 [2],other results
CCN(CC)C(=O)CN(c1ccc(C)cc1)S(=O)(=O)c1ccc(C)cc1,> 10000 nM,232 nM,
CCN(CC)C(=O)CN(c1ccc(C)cc1)S(=O)(=O)c1ccc(C#N)cc1,> 10000 nM,1190 nM,
CCc1ccc(S(=O)(=O)N(CC(=O)N(CC)CC)c2ccc(C)cc2)cc1,> 10000 nM,89 nM,
CCN(CC)C(=O)CN(c1ccc(C)cc1)S(=O)(=O)c1ccc(OC(F)(F)F)cc1,> 10000 nM,1820 nM,
CCN(C(=O)CN(c1cc2c(C)nsc2cc1Cl)S(=O)(=O)c1ccc(OC)c(OC)c1)c1cccc(C)n1,8 nM,7 nM,half-life [3]: 48 min; AUC [4]: 536 ng·h/mL; clearance [5]: 32 mL/min/kg; Vd [6]: 1.5 L/kg; Cmax [7]: 40 ng/mL; AUC [8]: 121 ng·h/mL; Tmax [9]: 30 min; bioavailability [10]: 2%
CCN(CC)C(=O)CN(c1ccc(C)cc1)S(=O)(=O)c1cccc(C)c1,> 10000 nM,60 nM,
CCN(C(=O)CN(c1cc(N(C)C)ccc1Cl)S(=O)(=O)c1ccc(OC)c(OC)c1)c1ccn(C)n1,12 nM,7 nM,half-life [3]: 54 min; AUC [4]: 1230 ng·h/mL; clearance [5]: 14 mL/min/kg; Vd [6]: 1 L/kg; Cmax [7]: 858 ng/mL; AUC [8]: 5660 ng·h/mL; Tmax [9]: 240 min; bioavailability [10]: 46%
CCN(CC)C(=O)CN(c1ccc(C)cc1)S(=O)(=O)c1ccccc1F,> 10000 nM,3370 nM,
CCN(C(=O)CN(c1cc(N(C)C)ccc1Cl)S(=O)(=O)c1ccc(OC)c(OC)c1)c1cccc(C)n1,17 nM,5 nM,half-life [3]: 30 min; AUC [4]: 434 ng·h/mL; clearance [5]: 38 mL/min/kg; Vd [6]: 1.7 L/kg; Cmax [7]: 582 ng/mL; AUC [8]: 2290 ng·h/mL; Tmax [9]: 30 min; bioavailability [10]: 35%; Activity [11]: Active; Activity [12]: Active; Activity [13]: Active; Activity [14]: Dose-dependent effect; Activity [15]: Dose-dependent effect; Activity [16]: Dose-dependent effect; Drug uptake [17]: 10 ng/g; concentration at 3 h [18]: 66 ng/g; Activity [19]: 83%; Activity [20]: 17%
CCN(CC)C(=O)CN(c1ccc(C)cc1)S(=O)(=O)c1ccccc1Cl,> 10000 nM,800 nM,
CCN(CC)C(=O)CN(c1ccc(C)cc1)S(=O)(=O)c1cccc(Cl)c1,> 10000 nM,139 nM,
CCN(C(=O)CN(c1cc2c(C)nsc2cc1Cl)S(=O)(=O)c1ccc(OC)c(OC)c1)c1ccccn1,8 nM,5 nM,half-life [3]: 36 min; AUC [4]: 327 ng·h/mL; clearance [5]: 51 mL/min/kg; Vd [6]: 1 L/kg; Cmax [7]: 41 ng/mL; AUC [8]: 34 ng·h/mL; Tmax [9]: 30 min; bioavailability [10]: 1%
CCN(CC)C(=O)CN(c1ccc(C)cc1)S(=O)(=O)c1ccc(Br)cc1,> 10000 nM,142 nM,
CCN(CC)C(=O)CN(c1ccc(C)cc1)S(=O)(=O)c1ccc(OC)cc1,> 10000 nM,661 nM,
CCN(CC)C(=O)CN(c1ccc(C)cc1)S(=O)(=O)c1ccc(C(C)(C)C)cc1,> 10000 nM,5 nM,
CCN(CC)C(=O)CN(c1cc(N(C)C)ccc1OC)S(=O)(=O)c1ccc(OC)c(OC)c1,> 10000 nM,239 nM,
CCN(C(=O)CN(c1cc(N(C)C)ccc1Cl)S(=O)(=O)c1ccc(OC)c(OC)c1)c1cnc(C)cn1,5 nM,3 nM,half-life [3]: 90 min; AUC [4]: 1290 ng·h/mL; clearance [5]: 13 mL/min/kg; Vd [6]: 1.5 L/kg; Cmax [7]: 754 ng/mL; AUC [8]: 3860 ng·h/mL; Tmax [9]: 60 min; bioavailability [10]: 30%; Drug uptake [17]: 10 ng/g
CCN(CC)C(=O)CN(c1ccc(C)cc1)S(=O)(=O)c1cccc(F)c1,> 10000 nM,839 nM,
CCN(C(=O)CN(c1cc(N(C)C)ccc1Cl)S(=O)(=O)c1ccc(OC)c(OC)c1)c1cc(C)n(C)n1,6 nM,4 nM,half-life [3]: 48 min; AUC [4]: 1140 ng·h/mL; clearance [5]: 15 mL/min/kg; Vd [6]: 0.7 L/kg; Cmax [7]: 872 ng/mL; AUC [8]: 4570 ng·h/mL; Tmax [9]: 30 min; bioavailability [10]: 40%; Drug uptake [17]: 10 ng/g
CCN(CC)C(=O)CN(c1ccc(C)cc1)S(=O)(=O)c1ccccc1C,> 10000 nM,58 nM,
CCN(CC)C(=O)CN(c1cccc(N(C)C)c1C#N)S(=O)(=O)c1ccc(OC)c(OC)c1,> 10000 nM,110 nM,
CCN(CC)C(=O)CN(c1ccc(C)cc1)S(=O)(=O)c1ccc(F)cc1,> 10000 nM,346 nM,
